Data set [1] concerns the target T1, Sphingomyelin phosphodiesterase 3 (Rattus norvegicus, UniProt O35049).
T1 sequence (O35049 whole entry): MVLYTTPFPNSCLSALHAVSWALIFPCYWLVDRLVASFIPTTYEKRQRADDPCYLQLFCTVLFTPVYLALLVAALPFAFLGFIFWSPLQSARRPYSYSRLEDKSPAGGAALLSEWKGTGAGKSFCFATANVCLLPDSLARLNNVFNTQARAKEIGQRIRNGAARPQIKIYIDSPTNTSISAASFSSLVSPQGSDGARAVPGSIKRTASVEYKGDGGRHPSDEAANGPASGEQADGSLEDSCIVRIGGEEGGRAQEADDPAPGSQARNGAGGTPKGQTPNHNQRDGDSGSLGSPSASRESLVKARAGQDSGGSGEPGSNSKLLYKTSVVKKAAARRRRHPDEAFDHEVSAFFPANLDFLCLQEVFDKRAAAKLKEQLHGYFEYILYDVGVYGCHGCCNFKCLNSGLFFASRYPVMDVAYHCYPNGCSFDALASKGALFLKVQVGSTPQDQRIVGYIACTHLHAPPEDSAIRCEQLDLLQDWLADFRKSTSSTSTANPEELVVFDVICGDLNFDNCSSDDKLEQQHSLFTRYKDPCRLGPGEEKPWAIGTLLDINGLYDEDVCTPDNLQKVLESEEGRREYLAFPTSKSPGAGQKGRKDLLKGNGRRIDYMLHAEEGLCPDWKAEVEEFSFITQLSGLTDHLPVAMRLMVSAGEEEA
Put plainly: Inhibition of rat brain neutral sphingomyelinase pre-incubated for 30 mins before p-nitrophenyl/phosphorylcholine substrate addition by spectrophotometry.

Data set [2] can be described thus: Drug level in CD-1 mouse treated with at 10 mg/kg, po 4-(4,5-Diisopropyl-1H-imidazol-2-yl)-2,6-dimethoxyphenol hydrochloride assessed as compound formation measured after 2 hrs by UPLC and LC-MS/MS analysis. It is filed as ADME, organism-based. The settings on record: in vivo. In outline:
(§1)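 Male CD-1 mice (25–30 g), single oral gavage 10 mg/kg in 5% DMSO, 5% polysorbate 80, 90% saline; 3 mice per time point, sacrificed at 0.5 and 2 h. Cardiac blood into heparin, plasma by centrifugation; brains flash frozen. Acetonitrile extraction with losartan internal standard; quantified by UPLC–LC-MS/MS against calibration curves in naïve plasma/brain matrix.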

A short description of data set [3]: Metabolic stability in human liver microsomes assessed as parent compound remaining at 5 uM in presence of NADPH regenerating system measured after 1 hr by LC/MS/MS method. Format: ADME, Microsome. A general note: Liver microsomes are vesicles of endoplasmic reticulum, rich in cytochrome P450 enzymes.
Data set [4] can be described thus: Metabolic stability in human liver microsomes assessed as parent compound remaining in presence of UDPGA at 5 uM measured after 1 hr by LC/MS/MS method. It is filed as ADME, Microsome. A digest of the protocol:
(§2)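 Glucuronidation: compound in 50 mM Tris-HCl pH 7.5 with microsomes 0.5 mg/mL, 8 mM MgCl2, 25 μg/mL alamethicin, preincubated at 37 °C; started with UDPGA 2 mM final, triplicate; 60 min; quenched with cold acetonitrile plus internal standard; parent remaining by LC/MS/MS; cofactor-free controls.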

Data set [5] can be described thus: Drug metabolism in CD-1 mouse assessed as (2S,3S,4S,5R,6S)-6-(4-(4,5-diisopropyl-1H-imidazol-2-yl)-2,6-dimethoxyphenoxy)-3,4,5-trihydroxytetrahydro-2H-pyran-2-carboxylic acid at 10 mg/kg, po measured after 2 hrs by UPLC and LC-MS/MS analysis. The note with it: in vivo. It is filed as ADME, organism-based.
Data set [6] addresses T2, Sphingomyelin phosphodiesterase 3 (Homo sapiens, UniProt Q9NY59).
T2 sequence (Q9NY59 whole entry): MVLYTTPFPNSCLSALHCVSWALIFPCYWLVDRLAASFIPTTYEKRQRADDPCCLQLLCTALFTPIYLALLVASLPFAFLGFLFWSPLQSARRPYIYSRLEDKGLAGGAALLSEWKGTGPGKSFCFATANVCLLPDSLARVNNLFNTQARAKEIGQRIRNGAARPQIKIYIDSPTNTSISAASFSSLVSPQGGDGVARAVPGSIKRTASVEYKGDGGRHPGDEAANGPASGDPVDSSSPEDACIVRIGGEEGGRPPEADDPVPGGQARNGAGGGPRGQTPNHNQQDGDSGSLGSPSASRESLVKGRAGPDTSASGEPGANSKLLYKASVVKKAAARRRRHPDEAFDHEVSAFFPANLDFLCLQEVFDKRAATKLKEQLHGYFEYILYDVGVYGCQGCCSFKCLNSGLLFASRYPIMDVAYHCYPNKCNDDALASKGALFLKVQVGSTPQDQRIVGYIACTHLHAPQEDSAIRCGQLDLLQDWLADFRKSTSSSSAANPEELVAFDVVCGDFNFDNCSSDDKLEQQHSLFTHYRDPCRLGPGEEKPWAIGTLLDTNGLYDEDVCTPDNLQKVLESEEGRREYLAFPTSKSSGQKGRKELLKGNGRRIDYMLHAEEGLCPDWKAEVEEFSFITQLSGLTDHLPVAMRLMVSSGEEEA
As to the kind of experiment: Inhibition of human recombinant nSMase expressed in HEK293 cells using sphingomyelin as substrate by alkaline phosphatase, choline oxidase and horseradish peroxidase dependent H2O2 detection based fluorescence coupled assay. In outline:
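Fluorescence-based coupled assay with human recombinant nSMase2, alkaline phosphatase and choline oxidase; IC50 values are mean ± SD of at least three experiments.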

Data set [7] can be described thus: Metabolic stability in mouse liver microsomes assessed as parent compound remaining in presence of UDPGA at 5 uM measured after 1 hr by LC/MS/MS method. Format: ADME, Microsome. In outline: as §2
The nature of data set [8]: Ratio of drug level of test compound to drug level of DPTIP in CD-1 mouse brain at 10 mg/kg, po measured after 2 hrs by UPLC and LC-MS/MS analysis. Format: ADME, organism-based. The settings on record: in vivo. In outline: as §1
The species entered for data set [9] is Homo sapiens. As to the kind of experiment: Selectivity index, ratio of IC50 for choline oxidase (unknown origin) to IC50 for Inhibition of human recombinant nSMase expressed in HEK293 cells. Format: cell-based.
Data set [10] is described as follows: Metabolic stability in mouse liver microsomes assessed as parent compound remaining at 5 uM in presence of NADPH regenerating system measured after 1 hr by LC/MS/MS method. Format: ADME, Microsome.
For data set [11], the species on record is Homo sapiens. As to the kind of experiment: Selectivity index, ratio of IC50 for alkaline phosphatase (unknown origin) to IC50 for Inhibition of human recombinant nSMase expressed in HEK293 cells. It is filed as cell-based.
Data set [12] is described as follows: Ratio of drug level in brain to plasma in CD-1 mouse at 10 mg/kg, po measured after 2 hrs by UPLC and LC-MS/MS analysis. Format: ADME, organism-based. In outline:
as §1

Data set [13] in a line: Ratio of drug level of test compound to drug level of DPTIP in CD-1 mouse plasma at 10 mg/kg, po measured after 0.5 hrs by UPLC and LC-MS/MS analysis. Format: ADME, organism-based. The settings on record: in vivo. A digest of the protocol: as §1
The nature of data set [14]: Selectivity index, ratio of IC50 for horseradish peroxidase to IC50 for Inhibition of human recombinant nSMase expressed in HEK293 cells. It is filed as cell-based.
The nature of data set [15]: Ratio of drug level of test compound to drug level of DPTIP in CD-1 mouse plasma at 10 mg/kg, po measured after 2 hrs by UPLC and LC-MS/MS analysis. It is filed as ADME, organism-based. The settings on record: in vivo. A digest of the protocol: as §1

Molecules are shown by their SMILES.

Consider `O=C(/C=C\c1ccc(/C=C\C(=O)Nc2ccc(C3=NCCN3)cc2)cc1)Nc1ccc(C2=NCCN2)cc1`, for which, in data set [1], the concentration for half-maximal inhibition (IC50) (as a rule, the concentration needed to halve the response being measured) was 1000 nM.
As to `COc1cc(-c2nc(C(C)C)c(C(C)C)[nH]2)cc(OC)c1O[C@@H]1O[C@H](C(=O)O)[C@@H](O)[C@H](O)[C@H]1O`, the Drug uptake entry in data set [2] is listed as “Active”.
For `COc1cc(-c2nc(C(C)C)c(C(C)C)[nH]2)cc(OC)c1O`, the Stability in [3] is > 95%; in [4], 32%; in data set [7], 14%; in [10] it was 82%. For the same molecule, the Drug metabolism result in data set [5] was “Metabolite_Detected”. Besides, the IC50 in [6] was 90 nM. For the same molecule, the Ratio is 3 in [8], 3 in data set [13] and 6 in [15]. Moreover, the Ratio IC50 (in the data set listed under Homo sapiens [9]; in the data set listed under Homo sapiens [11]; in data set [14]) was > 5 throughout. In [12], the BPR turned out to be 9%.

Source of the values: ChEMBL document CHEMBL4385599, “Neutral sphingomyelinase 2 inhibitors based on the 4-(1H-imidazol-2-yl)-2,6-dialkoxyphenol scaffold” (Eur J Med Chem, 2019).
